Assay [1] relates to Haemonchus contortus fourth-stage larvae (L4s). The experiment in a line: L4 motility assay. The format is cell-based.
The subject of assay [2] is mammary epithelial cell line (MCF10A). Briefly: cells. The format is cell-based. The note with it: for IC50 / inhibition at 100 µM: Homo sapiens, MCF-10A; for IC50: 48 h, read-out: MCF10A cells IC50; for inhibition at 100 µM: read-out: MCF10A cells % inhibition at 100 μM; for Selectivity index (SI) H. contortus L4 (72 h) / Selectivity index (SI) H. contortus L4 development (7 days) / Selectivity index (SI) H. contortus xL3 (72 h): highest value of IC50 range; for selectivity index (SI) for parasitic larvae of H. contortus, range: range over xL3, L4 motility and L4 development.

Assay [3] has as its system Haemonchus contortus exsheathed third-stage larvae (xL3s). Briefly: Whole-organism xL3 motility assay. To be noted: for IC50: Haemonchus contortus. The format is cell-based.
Assay [4] deals with microfilariae of Dirofilaria immitis. The note with it: read-out: motility IC50, D. immitis microfilariae; cited from earlier work.
For assay [5], the system named is microfilariae of Brugia malayi. The note with it: read-out: motility IC50, B. malayi microfilariae; ref Storey et al., 2014; cited from earlier work.
The test system of assay [6] is adult female and male Brugia malayi. To be noted: ref Storey et al., 2014, cited from earlier work.
For assay [7], the system named is microfilariae of Dirofilaria immitis. The experiment in a line: microbe, parasite or virus in culture. The format is cell-based. To be noted: for IC50: Dirofilaria immitis, read-out: motility IC50, D. immitis microfilariae.
In assay [8] the test system is microfilariae of Brugia malayi. The experiment in a line: Microfilariae motility assay. The format is cell-based. To be noted: 72 h, read-out: motility IC50, B. malayi microfilariae. The gist of the method:
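Individual gravid B. malayi females in RPMI-1640 with gentamycin (10 μg/ml) and amphotericin B (2.5 μg/ml). Two-fold test-compound dilutions from 100 to 0.97 μM in duplicate; RPMI* with 1% DMSO as negative control. Incubated at 37 °C, 5% CO2. At 72 h, about 100 released microfilariae moved to 96-well plates and filmed for 30 s on the Worminator. Run three times; IC50 from a four-parameter variable-slope fit.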

The next assay has as its system T. muris L1s. Briefly: Whipworm L1 in vitro assay. The format is cell-based, Trichuris muris. The gist of the method:
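Forty T. muris L1s per well in 100 μl RPMI-1640 with amphotericin B (12.5 μg/ml), penicillin (500 U/ml) and streptomycin (500 μg/ml). Test compound at 100 μM in duplicate; levamisole (100 μM) as positive control. Held 24 h at 37 °C, 5% CO2. Total L1s counted, then larvae stimulated with 100 μl hot water and motile L1s counted.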

The subject of assay [9] is adult female and male Brugia malayi. The experiment in a line: Adult motility assay. The note with it: for IC50: Brugia malayi. The format is cell-based.
The subject of a further assay is adult A. ceylanicum. Briefly: Adult hookworm in vitro assay. The format is cell-based, Ancylostoma ceylanicum. The note with it: for killing of adult A. ceylanicum: 50 μM, 72 h. The gist of the method: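 Adult worms taken from small intestines of hamsters orally infected with 150 A. ceylanicum L3s three weeks earlier. Three worms per well, 2 wells per compound, in HBSS with 10% foetal calf serum, amphotericin B (25 μg/ml), penicillin (100 U/ml) and streptomycin (100 μg/ml). Test compound at 50 μM; levamisole (50 μM) as positive control. Held 72 h at 37 °C, 5% CO2, then condition assessed microscopically.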

The mark [10] stands for this setting: 24 h, read-out: L4 motility IC50.
[11] abbreviates: 48 h, read-out: L4 motility IC50.
Where [12] appears, read: 72 h, read-out: L4 motility IC50.
Where [13] appears, read: 24 h, read-out: xL3 motility IC50.
Setting [14] is: 48 h, read-out: xL3 motility IC50.
[15] abbreviates: 72 h, read-out: xL3 motility IC50.
Where [16] appears, read: IC50 MCF10A / IC50 nematode, estimated IC50 range.

Values joined by “and” are separate entries in the source; they are usually repeats but may differ in a detail not shown here. Identical values can stand only once. Like-named read-outs stand apart in the source and are kept apart here. Marks after values point to notes of the source that are not given here.

On to `C[C@](C#N)(COc1cc(C#N)ccc1C(F)(F)F)NC(=O)c1ccc(SC(F)(F)F)cc1` [Monepantel, monepantel], for which the IC50 in assay [1] (setting [10]) worked out at 760 ± 290 nM; in [1] (setting [11]), 340 ± 180 nM; in [1] (setting [12]), 370 ± 320 nM; in [2], 24900 ± 11800 nM; in assay [3] (setting [13]), 480 ± 230 nM; in [3] (setting [14]), 260 ± 150 nM. Besides, the IC50 in assay [3] (setting [15]) turned out to be 160 ± 80 nM. For the same compound, the inhibition at 100 µM in assay [2] was 0.1 ± 0.05%. The “Selectivity index (SI) H. contortus L4 (72 h)” value in assay [2] (IC50 MCF10A / IC50 nematode) stood at 67.4. Further, the “Selectivity index (SI) H. contortus L4 development (7 days)” value (“Selectivity index … (7 days)” below) in [2] (IC50 MCF10A / IC50 nematode) is on record as 332.4. The “selectivity index (SI) for parasitic larvae of H. contortus, range” value (from here on “selectivity index (SI) … range”) in assay [2] is 67–332.

Consider `CO/N=C1\C[C@]2(C[C@@H]3C[C@@H](C/C=C(\C)C[C@@H](C)/C=C/C=C4\CO[C@@H]5[C@H](O)C(C)=C[C@@H](C(=O)O3)[C@]45O)O2)O[C@H](/C(C)=C/C(C)C)[C@H]1C` [Moxidectin, moxidectin], for which the IC50 in assay [1] (setting [10]) was 70 ± 40 nM; in [1] (setting [11]), 50 ± 20 nM; in [1] (setting [12]), 20 ± 10 nM; in assay [2] it was < 6000 nM; in [4] it was 9300 nM; in [5], ~6000 nM. The IC50 came out at 190 ± 30 nM in assay [3] (setting [13]), 970 ± 840 nM in [3] (setting [14]) and 80 ± 40 nM in [3] (setting [15]). Moreover, the inhibition at 100 µM in assay [2] came out at 0.05 ± 0.01%. In addition, in assay [2] (IC50 MCF10A / IC50 nematode), the “Selectivity index (SI) H. contortus L4 (72 h)” value is 300. Besides, the “Selectivity index … (7 days)” value in assay [2] (IC50 MCF10A / IC50 nematode) came to 1.7. In assay [2] (IC50 MCF10A / IC50 nematode), the “Selectivity index (SI) H. contortus xL3 (72 h)” value amounted to 75. In assay [2], the “selectivity index (SI) … range” value was 2 to 300. The entries for the “comparison value for motility of adult B. malayi” value in assay [6] (24 h) and in assay [6] (48 h) were 1.3 µM and 2.9 µM, respectively.

For `O=C(Nc1ccc(Cl)cc1)N1CCCC1c1nc(-c2ccccc2)no1` (stereo not shown) [SN00797439, N-(4-chlorophenyl)-2-(3-phenyl-1,2,4-oxadiazol-5-yl)-1-pyrrolidinecarboxamide], the IC50 in assay [1] (setting [10]) was 6250 to 12500 nM; in assay [1] (setting [11]) it was 780 to 1500 nM; in assay [1] (setting [12]), 310 to 780 nM; in assay [1] (read-out: L4 motility IC50 (abstract summary)), 310 to 12500 nM; in [2] it was 50000 to 100000 nM; in assay [7] (24 h), ~50000 nM. Besides, the IC50 was ~50000 nM in assay [7] (48 h); ~3000 nM in assay [8]; 3460 ± 820 nM in assay [3] (setting [13]); 10100 ± 2060 nM in assay [3] (setting [14]); 5930 ± 1380 nM in assay [3] (setting [15]); 3460 to 5930 nM in assay [3] (read-out: xL3 IC50 (abstract summary)). Besides, the IC50 in the assay on T. muris L1s (Trichuris muris, read-out: IC50 on first-stage larvae of T. muris (abstract)) is 3000 to 50000 nM; in [9] (24 h, read-out: motility IC50, B. malayi adult female) it was 25000 to 50000 nM; in assay [9] (24 h, read-out: motility IC50, B. malayi adult male), 25000 to 50000 nM. Further, the “Selectivity index (SI) D. immitis mff (48 h)” value in assay [2] is reported as 2 ^b. In assay [2], the inhibition at 100 µM was 6.2 ± 0.66%. Also, the “Selectivity index (SI) B. malayi adult females” value in [2] (setting [16]) is recorded as 2 ^b. Moreover, the “Selectivity index (SI) B. malayi adult males” value in [2] (setting [16]) is recorded as 2 ^b. Further, the “Selectivity index (SI) H. contortus L4 (72 h)” value in [2] (IC50 MCF10A / IC50 nematode) is listed as 128.2 ^b. In addition, in assay [2] (IC50 MCF10A / IC50 nematode), the “Selectivity index … (7 days)” value is listed as 9.1. For the same compound, the “Selectivity index (SI) H. contortus xL3 (72 h)” value in assay [2] (IC50 MCF10A / IC50 nematode) is reported as 16.9. Further, the “selectivity index (SI) … range” value in assay [2] is 9–128. In addition, in assay [7], the “concentration giving complete inhibition of microfilariae motility” value was found to be 100 µM. Moreover, in assay [3] (20 μM), the xL3 phenotype result was ““coiled” xL3 phenotype”. Moreover, in [3] (20 μM, 72 h, primary and confirmatory screens), the “reduction of xL3 motility” value is listed as ≥ 70%. Moreover, in the assay on T. muris L1s (100 μM, 24 h), the “T. muris L1s dead” value is > 90% and 90.1%. Besides, the “concentration at which movement of female and male adults ceased” value is 100 µM in assay [9] (24 h) and 50 µM in assay [9] (48 h). For the same compound, the “kill of adults of A. ceylanicum (abstract)” value in the assay with adult A. ceylanicum is recorded as > 90%. Besides, in the assay on adult A. ceylanicum, the “killing of adult A. ceylanicum” value is “killed”.

For `c1ccc([C@H]2CN3CCSC3=N2)cc1` [levamisole, reference compound], in the assay with T. muris L1s (100 μM, 24 h), the “killing of T. muris L1s” value is on record as “killed”. In addition, the “killing of adult A. ceylanicum” value in the assay on adult A. ceylanicum was “killed”.

Regarding ivermectin, in assay [4], the IC50 was 43000 nM.

The IC50 is the concentration that inhibits the measured activity by half. By inhibition is commonly meant the relative decrease from the control value, in per cent.

The values are drawn from PMC5517787 (International Journal for Parasitology: Drugs and Drug …, 2017).
